For 36 molecules, No. of chicks and minimal effective concentration results are on record in ChEMBL document CHEMBL1121928, “Pyrazolo[3,4-d]pyrimidine ribonucleosides as anticoccidials. 1. Synthesis and activity of some nucleosides of purines and 4-(alkylthio)pyrazolo[3,4-d]pyrimidines” (J Med Chem, 1982).

The species named for data set [1] is Gallus gallus. The experiment in a line: Number of chicks cleared of eimeria tenella lesions out of a group of 5 when given in the diet at 50 p.p.m. It is filed as functional. A digest of the protocol:
(§1)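 One-week-old chicks were given a simultaneous infection of E. tenella (Weybridge strain) and E. acervulina (Ongar strain). Infection took place 1 day after medication began. Compound was mixed into the diet and fed ad libitum until the end of the test.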

The next data set relates to Eimeria tenella. The experiment in a line: Inhibition Eimeria tenella growth. It is filed as functional. The note with it: read-out: MEC. In outline: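 E. tenella (Weybridge strain) grown in vitro in embryonic chick liver cells. Toxicity to the host liver cells was scored in the same culture system.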
For data set [2], the species on record is Gallus gallus. The experiment in a line: Number of chicks cleared of eimeria tenella lesions out of a group of 5 when given in the diet at 200 ppm. It is filed as functional. A digest of the protocol:
(§2)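 One-week-old chicks infected with E. tenella (Weybridge strain) together with E. acervulina (Ongar strain) one day after medication began. Compound mixed into the diet and fed ad libitum until the end of the test.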

The species entered for data set [3] is Gallus gallus. The experiment in a line: Number of chicks cleared of eimeria tenella lesions out of a group of 5 when given in the diet at 100 ppm. It is filed as functional. In outline: as §1
For data set [4], the species on record is Gallus gallus. The experiment in a line: Number of chicks cleared of eimeria tenella lesions out of a group of 5 when given in the diet at 25 p.p.m. It is filed as functional. In outline: as §1
The species entered for data set [5] is Gallus gallus. Put plainly: Number of chicks cleared of Eimeria tenella lesions out of a group of 5 when given in a diet of 400 ppm. It is filed as functional. A digest of the protocol: as §1
The species entered for data set [6] is Gallus gallus. The experiment in a line: Number of chicks cleared of eimeria tenella lesions out of a group of 5 when given in the diet at 400 ppm. It is filed as functional. A digest of the protocol: as §1
The species named for data set [7] is Gallus gallus. The experiment in a line: Number of chicks out of a group of five that died due to toxicity when given in the diet at 400 ppm. It is filed as organism-based. As to conditions: chicken, in vivo, po. A digest of the protocol: as §2
The species entered for data set [8] is Gallus gallus. The experiment in a line: Number of chicks cleared of eimeria tenella lesions out of a group of 5 when given in the diet at 200 p.p.m. It is filed as functional. In outline: as §1
The species named for data set [9] is Gallus gallus. Put plainly: Number of chicks out of a group of five that died due to toxicity when given in the diet at 200 ppm. It is filed as organism-based. The note with it: chicken, in vivo, po. A digest of the protocol:
as §2

The species named for data set [10] is Gallus gallus. The experiment in a line: Number of chicks out of a group of five that died due to toxicity when given in the diet at 100 ppm. It is filed as organism-based. The note with it: chicken, in vivo, po. In outline: as §2
For data set [11], the species on record is Gallus gallus. The experiment in a line: Number of chicks cleared of eimeria tenella lesions out of a group of 5 when given in the diet at 100 p.p.m. Type of data set: functional. In outline: as §1
The species entered for data set [12] is Gallus gallus. The experiment in a line: Number of chicks cleared of eimeria tenella lesions out of a group of 5 when given in the diet at 400 p.p.m. It is filed as functional. In outline: as §1

With `CCCCCSc1ncnc2c1cnn2C1O[C@H](CO)[C@@H](O)[C@H]1O` (stereo partly specified), the No. of chicks in the data set filed under Gallus gallus [1] turned out to be 0; in the data set listed under Gallus gallus [2], 5; in the data set listed under Gallus gallus [3], 3; in the data set listed under Gallus gallus [4] it was 0. The minimal effective concentration in the data set with Eimeria tenella turned out to be 0.31 µg/mL.

Turning to `CSc1nc(C)nc2c1ncn2C1O[C@H](CO)[C@@H](O)[C@H]1O` (stereo partly specified), the minimal effective concentration in the data set with Eimeria tenella was greater than 25 µg/mL.

As for `CSc1ncnc2c1nnn2[C@@H]1O[C@H](CO)[C@@H](O)[C@H]1O`, the minimal effective concentration with Eimeria tenella was 1.25 µg/mL.

`CSc1ncnc2c1ncn2[C@H]1C[C@H](O)[C@@H](CO)O1`: the minimal effective concentration in the data set on Eimeria tenella amounted to 50 µg/mL.

Molecule `CCSc1[nH]cnc2nncc1-2` showed a No. of chicks in the data set filed under Gallus gallus [5] of 0.

For the molecule `COC(=O)CSc1ncnc2c1cnn2C1O[C@H](CO)[C@@H](O)[C@H]1O` (stereo partly specified), the minimal effective concentration in the data set on Eimeria tenella was 20 µg/mL. In the data set filed under Gallus gallus [2], the No. of chicks is 0.

Regarding `CCOP(=O)(CCSc1ncnc2c1cnn2C1O[C@H](CO)[C@@H](O)[C@H]1O)OCC` (stereo partly specified), the minimal effective concentration with Eimeria tenella is 5 µg/mL. In addition, the No. of chicks in the data set listed under Gallus gallus [2] turned out to be 1.

Regarding `CSc1ncnc2c1ncn2[C@@H]1O[C@H](CO)[C@@H](O)[C@H]1O`, in the data set with Eimeria tenella, the minimal effective concentration came out at 0.31 µg/mL.

Turning to `CCSc1ncnc2c1ncn2[C@@H]1O[C@H](CO)[C@@H](O)[C@H]1O`, the minimal effective concentration in the data set with Eimeria tenella was found to be 1.25 µg/mL.

In the case of `Sc1ncnc2[nH]ncc12` [TISOPURINE], the minimal effective concentration in the data set on Eimeria tenella was greater than 20 µg/mL. The same molecule came in with a No. of chicks in the data set filed under Gallus gallus [6] of 0.

Turning to `CSc1ncnc2c1cnn2C1O[C@H](CO)[C@@H](O)[C@H]1O` (stereo partly specified), the No. of chicks in the data set listed under Gallus gallus [7] was determined as 4; in the data set filed under Gallus gallus [8] it was 3; in the data set filed under Gallus gallus [9], 2; in the data set listed under Gallus gallus [1] it was 2; in the data set filed under Gallus gallus [10], 1; in the data set filed under Gallus gallus [11] it was 2. Besides, the No. of chicks in the data set filed under Gallus gallus [12] is 1; in the data set filed under Gallus gallus [4] it was 0. Moreover, the minimal effective concentration in the data set on Eimeria tenella was 0.03 µg/mL.

In the case of `CSc1nc(N)nc2c1ncn2[C@@H]1O[C@H](CO)[C@@H](O)[C@H]1O`, the minimal effective concentration in the data set on Eimeria tenella came to 50 µg/mL.

For the molecule `CCCCCSc1ncnc2c1ncn2C1O[C@H](CO)[C@@H](O)[C@H]1O` (stereo partly specified), the minimal effective concentration in the data set with Eimeria tenella was greater than 50 µg/mL.

For the molecule `CSc1nc(SC)c2ncn(C3O[C@H](CO)[C@@H](O)[C@H]3O)c2n1` (stereo partly specified), the minimal effective concentration in the data set on Eimeria tenella was greater than 50 µg/mL.

`CCCCCCSc1ncnc2c1cnn2C1O[C@H](CO)[C@@H](O)[C@H]1O` (stereo partly specified): the No. of chicks in the data set listed under Gallus gallus [1] is 0; in the data set filed under Gallus gallus [2], 5; in the data set listed under Gallus gallus [3], 2; in the data set filed under Gallus gallus [4], 0. For the same molecule, the minimal effective concentration with Eimeria tenella turned out to be 0.019 µg/mL.

Take `CCCCSc1ncnc2c1cnn2C1O[C@H](CO)[C@@H](O)[C@H]1O` (stereo partly specified): the No. of chicks was 0 in the data set filed under Gallus gallus [1], 5 in the data set filed under Gallus gallus [2], 1 in the data set listed under Gallus gallus [3] and 0 in the data set listed under Gallus gallus [4]. Also, in the data set with Eimeria tenella, the minimal effective concentration was found to be 0.019 µg/mL.

Consider `CSc1nccc2c1ncn2C1O[C@H](CO)[C@@H](O)[C@H]1O` (stereo partly specified), for which, in the data set on Eimeria tenella, the minimal effective concentration is greater than 20 µg/mL.

For `CCSc1ncnc2c1cnn2C1O[C@H](CO)[C@@H](O)[C@H]1O` (stereo partly specified), the No. of chicks in the data set filed under Gallus gallus [8] was determined as 5; in the data set listed under Gallus gallus [1] it was 5; in the data set listed under Gallus gallus [11] it was 5; in the data set filed under Gallus gallus [4], 2. Besides, the minimal effective concentration with Eimeria tenella is 0.31 µg/mL.

With `Sc1ncnc2nc[nH]c12` [MERCAPTOPURINE ANHYDROUS], in the data set with Eimeria tenella, the minimal effective concentration was greater than 20 µg/mL.

As for `CSc1ncnc2c1ncn2[C@@H]1O[C@H](CO)[C@@H](O)[C@@H]1O`, the minimal effective concentration with Eimeria tenella is greater than 20 µg/mL.

As for `C/C=C/CSc1ncnc2c1cnn2C1O[C@H](CO)[C@@H](O)[C@H]1O` (stereo partly specified), the No. of chicks in the data set listed under Gallus gallus [1] is 0; in the data set listed under Gallus gallus [2], 5; in the data set filed under Gallus gallus [3], 4; in the data set filed under Gallus gallus [4], 0. In addition, in the data set on Eimeria tenella, the minimal effective concentration came to 0.019 µg/mL.

On to `OC[C@H]1O[C@@H](n2cnc3c(S)ncnc32)[C@H](O)[C@@H]1O` [THIOINOSINE], for which, in the data set on Eimeria tenella, the minimal effective concentration was greater than 20 µg/mL.

Regarding `OC[C@H]1OC(n2ncc3c(SC4CCCC4)ncnc32)[C@H](O)[C@@H]1O` (stereo partly specified), in the data set on Eimeria tenella, the minimal effective concentration was determined as 5 µg/mL. Also, in the data set listed under Gallus gallus [2], the No. of chicks is recorded as 1.

`OC[C@H]1OC(n2ncc3c(S)ncnc32)[C@H](O)[C@@H]1O` (stereo partly specified) yielded a No. of chicks in the data set listed under Gallus gallus [8] of 2. Moreover, the minimal effective concentration in the data set on Eimeria tenella stood at 0.31 µg/mL.

Take `CSc1ncnc2[nH]cnc12`: the minimal effective concentration in the data set with Eimeria tenella is greater than 20 µg/mL.

As for `C=CCSc1ncnc2c1cnn2C1O[C@H](CO)[C@@H](O)[C@H]1O` (stereo partly specified), the No. of chicks in the data set listed under Gallus gallus [1] is given as 2; in the data set listed under Gallus gallus [2], 5; in the data set listed under Gallus gallus [3], 5; in the data set filed under Gallus gallus [4], 1. In the data set with Eimeria tenella, the minimal effective concentration is 0.019 µg/mL.

As for `CC(C)Sc1ncnc2c1cnn2C1O[C@H](CO)[C@@H](O)[C@H]1O` (stereo partly specified), the minimal effective concentration in the data set on Eimeria tenella was 0.019 µg/mL. The No. of chicks in the data set listed under Gallus gallus [12] is 0.

For the molecule `CCCCCSc1ncnc2[nH]cnc12`, the minimal effective concentration in the data set on Eimeria tenella came to 20 µg/mL.

`OC[C@H]1OC(n2ncc3cncnc32)[C@H](O)[C@@H]1O` (stereo partly specified) came in with a No. of chicks in the data set listed under Gallus gallus [8] of 1. Besides, the minimal effective concentration in the data set on Eimeria tenella amounted to 1.3 µg/mL.

Regarding `CCSc1[nH]cnc2ncnc1-2`, in the data set on Eimeria tenella, the minimal effective concentration is greater than 20 µg/mL.

For the molecule `CC(=O)CSc1ncnc2c1cnn2C1O[C@H](CO)[C@@H](O)[C@H]1O` (stereo partly specified), the minimal effective concentration with Eimeria tenella is greater than 20 µg/mL. The molecule also came in with a No. of chicks in the data set listed under Gallus gallus [2] of 0.

Regarding `CCCSc1ncnc2c1cnn2C1O[C@H](CO)[C@@H](O)[C@H]1O` (stereo partly specified), the No. of chicks in the data set listed under Gallus gallus [8] is reported as 4; in the data set listed under Gallus gallus [1] it was 0; in the data set filed under Gallus gallus [11] it was 1; in the data set listed under Gallus gallus [4], 0. In the data set on Eimeria tenella, the minimal effective concentration was 0.019 µg/mL.

On to `CCCCCCCSc1ncnc2c1cnn2C1O[C@H](CO)[C@@H](O)[C@H]1O` (stereo partly specified), for which the No. of chicks in the data set filed under Gallus gallus [8] was 1. Besides, the minimal effective concentration in the data set with Eimeria tenella turned out to be 0.31 µg/mL.

For the molecule `Nc1nc(=S)c2ncn([C@@H]3O[C@H](CO)[C@@H](O)[C@H]3O)c2[nH]1` [THIOGUANOSINE], in the data set on Eimeria tenella, the minimal effective concentration is greater than 50 µg/mL.

Turning to `CCCCCSc1[nH]cnc2nncc1-2`, the minimal effective concentration with Eimeria tenella amounted to 5 µg/mL.

On to `CSc1[nH]cnc2nncc1-2`, for which, in the data set on Eimeria tenella, the minimal effective concentration stood at 20 µg/mL.
